Assay [1] relates to Blood. Description: Inhibition of LPS-induced TNFalpha production in human whole blood at 10 uM treated 1 hr before LPS challenge measured after 5 hrs by ELISA. Type of assay: functional. The procedure, abridged: (§1)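 Whole blood aliquots preincubated 1 h at 37 °C with test compound (10 or 100 μM solution) or DMSO vehicle, then stimulated with LPS in PBS (final 1 ng/ml). Incubated a further 5 h at 37 °C, stopped on ice 10 min. Plasma separated by centrifugation (3000 rpm, 10 min, 4 °C), stored at −70 °C. Plasma TNF-α quantified by ELISA.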
(In general: An ELISA detects its analyte on a solid surface through an enzyme-linked reagent.)

The test system of assay [2] is Blood. Description: Inhibition of LPS-induced TNFalpha production in human whole blood at 100 uM treated 1 hr before LPS challenge measured after 5 hrs by ELISA. Type of assay: functional. The procedure, abridged: as §1

Structures are written as SMILES.

Five molecules from ChEMBL document CHEMBL1155213, “Solvent free synthesis of 1,5-disubstituted tetrazoles derived from Baylis Hillman acetates as potential TNF-alpha inhibitors” (2009) can be followed below.

As to `COC(=O)/C(=C/c1ccc(OC)cc1)Cn1nnnc1-c1cccnc1`, the inhibition at 10 µM in assay [1] was found to be 5.4%. The same molecule came in with an inhibition at 100 µM in assay [2] of 30.2%.
As for `COC(=O)/C(=C/c1ccc(OC)cc1)Cn1nnnc1-c1ccncc1`, testing at 10 µM in assay [1] gave an inhibition of 8.6%. This molecule returned an inhibition at 100 µM in assay [2] of 12.9%.
Turning to `COC(=O)/C(=C/c1ccc(OC)cc1)Cn1nnnc1-c1ccccc1`, the inhibition at 10 µM in assay [1] amounted to 22.2%. In assay [2], this molecule had an inhibition at 100 µM of 46.3%.
On the same counts, the results for `COC(=O)/C(=C/c1ccccc1)Cn1nnnc1-c1ccccc1` are 14.6% and 35.1%.
With `COC(=O)/C(=C/c1ccccc1)Cn1nnnc1-c1ccncc1`, testing at 10 µM in assay [1] gave an inhibition of 18.2%. Besides, in assay [2], at 100 µM the inhibition was 67%.

As usually defined, the inhibition is the drop in the measured response relative to a control, in per cent. Read a low inhibition as a weak effect.
